Data set [1] is described as follows: Antiproliferative activity against human U251MG cells for 72 hrs by cyquant assay. The format is functional, cell-based. The settings on record: U-251, 72 h. In outline: (§1)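 CyQuant proliferation assay after 72 h compound exposure of cultured cells; relative viability normalized to DMSO-treated control; IC50 values derived. Glioma lines grown in RPMI or DMEM with 10% FBS and 1% nonessential amino acids.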

Data set [2] can be described thus: Cytotoxicity against mouse NIH/3T3 cells at 1 uM by trypan blue exclusion with phase contrast microscopy. The format is cell-based. The settings on record: nih3t3, 1 µM.
Data set [3] deals with U-251. Briefly: Antimitotic activity in human U251MG cells assessed as defect in chromatid structure at 8 uM after 15 hrs confocal microscopic analysis. The class given is functional, cell-based. The method in brief: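 U251MG on coverslips synchronized by double thymidine block (2 mM), released 9 h, treated 15 h (8 μM; paclitaxel 100 nM). Fixed 4% paraformaldehyde, digitonin-permeabilized, BSA-blocked, stained for β-tubulin and MAP1B with DAPI counterstain; chromatid structure and segregation scored by confocal microscopy.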

Data set [4] has as its target Stalled ribosome sensor GCN1 (Homo sapiens) (UniProt Q92616). Briefly: Decrease in GCN1 expression in human U373MG cells at 5 uM for 2 hrs by immunoblot analysis. The format is functional, cell-based. To be noted: U-373MG ATCC.
Data set [5] is described as follows: Cell cycle arrest in human U251MG cells assessed as accumulation at G2/M phase at 5 uM for 15 hrs by flow cytometry. The format is functional, cell-based. The settings on record: U-251.
A short description of data set [6]: Decrease in vimentin expression in human U251MG cells at 5 uM for 2 hrs by immunoblot analysis. The class given is functional, cell-based. To be noted: U-251. For orientation: Immunoblotting shows a protein as a band on a membrane.
A short description of data set [7]: Decrease in TxR1 cytoplasmic isoform 3 expression in human U251MG cells at 5 uM for 1 hr by mass spectrometry relative to control. The class given is functional, cell-based. To be noted: U-251. In outline:
(§2)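 Global proteomic mass spectrometry of lysates from U251MG cells treated 1 h with 5 μM compound; protein levels expressed relative to DMSO-treated cells.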

In data set [8] the test system is U-251. The data set can be described thus: Antitumor activity against human U251MG cells xenografted in mouse assessed as decrease in Stat3 level in tumor at 2 mg/kg three times a week for 33 days administered via oral gavage by immunoblot analysis. The class given is functional, organism-based. The method in brief:
(§3)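 Female athymic nude mice, 4 weeks old, given subcutaneous flank injections of 7.3×10^6 U251MG cells in PBS/matrigel; dosing began at 170–250 mm3 tumors (day 20). Oral gavage 2 mg/kg, vehicle 1% DMSO, for 33 days. Caliper volumes V = 0.52×a²×b, compared with vehicle by paired t test; tumor lysates immunoblotted for pStat3, Stat3, GAPDH.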

The target in data set [9] is Stalled ribosome sensor GCN1 (Homo sapiens) (UniProt Q92616). The data set can be described thus: Decrease in GCN1 expression in human U251MG cells at 5 uM for 2 hrs by immunoblot analysis. The format is functional, cell-based. The settings on record: U-251.
The target of data set [10] is Microtubule-associated protein 1B (Homo sapiens) (UniProt P46821). The data set can be described thus: Decrease in MAP1B expression in human Glioma (G22) patient derived xenograft cells at 5 uM for 2 hrs by immunoblot analysis. The class given is functional. The settings on record: Glioma cell. (Xenograft models place foreign cells or tissue in a host animal.)
The test system of data set [11] is U-251. Briefly: Antitumor activity against human U251MG cells xenografted in mouse assessed as decrease in pStat3 level in tumor at 2 mg/kg three times a week for 33 days administered via oral gavage by immunoblot analysis. The class given is functional, organism-based. The method in brief:
as §3

A further data set deals with Glioma cell. Briefly: Increase in importin subunit alpha2 expression in human Glioma (G22) patient derived xenograft cells at 5 uM for 2 hrs by immunoblot analysis. The class given is functional.
Data set [12] in a line: Decrease in G6PD expression in human U251MG cells at 5 uM for 1 hr by mass spectrometry relative to control. The format is functional, cell-based. To be noted: U-251. The method in brief:
(§4)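 U251MG cells treated 1 h with 5 μM compound; whole-cell lysates analyzed by global proteomics mass spectrometry; protein levels expressed relative to DMSO-treated cells.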

A short description of data set [13]: Decrease in vimentin expression in human Glioma (G22) patient derived xenograft cells at 5 uM for 2 hrs by immunoblot analysis. The format is functional. The settings on record: Glioma cell.
In data set [14] the test system is U-251. The data set can be described thus: Antitumor activity against human U251MG cells xenografted in mouse assessed as decrease in tumor growth at 2 mg/kg three times a week for 33 days administered via oral gavage. The class given is functional, organism-based. The method in brief: as §3
In data set [15] the test system is U-251. Briefly: Antiproliferative activity against human U251MG cells at 5 uM for 24 hrs by BrdU incorporation assay. The format is functional, cell-based. In outline:
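U251MG on glass coverslips treated with DMSO or 5 μM compound for 3–24 h; 10 μM BrdU added during the last 2 h. Cells fixed in 4% paraformaldehyde, stained with anti-BrdU antibody, DAPI counterstained, imaged by fluorescence microscopy and counted.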

For data set [16], the system named is U-251. The data set can be described thus: Induction of apoptosis in human U251MG cells assessed as cleaved caspase 3 level at 8 uM after 24 to 48 hrs by immunoblot analysis. The format is functional, cell-based.
In data set [17] the test system is U-251. The data set can be described thus: Induction of apoptosis in human U251MG cells assessed as PARP level at 8 uM after 24 to 48 hrs by immunoblot analysis. The format is functional, cell-based.
A short description of data set [18]: Decrease in G6PD expression in human Glioma (G22) patient derived xenograft cells at 5 uM for 2 hrs by immunoblot analysis. The class given is functional. To be noted: Glioma cell.
The subject of another data set is U373 MG. The data set can be described thus: Increase in importin subunit alpha2 expression in human U373MG cells at 5 uM for 2 hrs by immunoblot analysis. The format is functional, cell-based. To be noted: U-373MG ATCC.
In data set [19] the test system is Mus musculus. The data set can be described thus: Toxicity in mouse xenografted with U251MG cells assessed as effect on body weight at 2 mg/kg three times a week for 33 days administered via oral gavage. The format is organism-based, U-251. The settings on record: in vivo, 792 h. In outline:
(§5)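 Four-week-old female athymic nude mice, injected subcutaneously in the left flank with 7.3×10^6 U251MG cells in PBS/matrigel (1:1). Tumors of 170–250 mm^3 formed by day 20, and groups were matched for mean size. Dosing was 2 mg/kg by oral gavage, three times weekly for 33 days, with 1% DMSO vehicle. Animals were monitored daily and weighed every 3 days.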

Data set [20] concerns Mus musculus. Briefly: Toxicity in mouse xenografted with U251MG cells assessed as activity at 2 mg/kg three times a week for 33 days administered via oral gavage. To be noted: in vivo, 792 h. The format is organism-based, U-251. The method in brief:
as §5

Data set [21] in a line: Decrease in vimentin expression in human U251MG cells at 5 uM for 1 hr by mass spectrometry relative to control. The class given is functional, cell-based. To be noted: U-251. The method in brief: as §2
In data set [22] the target is Heat shock protein 105 kDa (Homo sapiens) (UniProt Q92598). Briefly: Decrease in Hsp105 expression in human U251MG cells at 5 uM for 1 hr by mass spectrometry relative to control. The format is functional, cell-based. To be noted: U-251. In outline: as §4
Data set [23] in a line: Cytotoxicity against mouse NIH/3T3 cells after 72 hrs by cyquant cells. The class given is cell-based. The settings on record: NIH3T3, 72 h. The method in brief: as §1
For data set [24], the target named is T1, Signal transducer and activator of transcription 3 (Homo sapiens, UniProt P40763). The data set can be described thus: Inhibition of Stat3 activity in human U251MG cells assessed as decrease in Mcl-1 expression at 5 uM after 24 hrs by immunoblot analysis. To be noted: U-251. The format is cell-based. In outline: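 U251MG cells treated with 5 μM compound for 0–24 h. Whole-cell lysates immunoblotted for pStat3, Stat3, c-Myc, Bcl-2, Bcl-xL, Mcl-1, GAPDH. Control was 0.025% DMSO.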

Data set [25] in a line: Decrease in TNAP2 expression in human U251MG cells at 5 uM for 1 hr by mass spectrometry relative to control. The settings on record: U-251. The class given is functional, cell-based. In outline: as §2
For data set [26], the target named is T1, Signal transducer and activator of transcription 3. Briefly: Inhibition of Stat3 phosphorylation in human U251MG cells transfected with Stat3 flag-tagged DNA-binding domain at 5 uM after 1.5 hrs by immunoblot analysis. The format is cell-based. To be noted: U-251. The method in brief:
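U251MG cells transiently transfected with 7.5–21 μg FLAG-Stat3 NTD, CCD, DBD or CTD plasmid, or pcDNA3 mock. Re-seeded 24 h later; after another 18 h, treated with or without 5 μM compound for 1.5 h. Whole-cell lysates immunoblotted for FLAG, pY705Stat3, Stat3, GAPDH. 0.025% DMSO control. Representative of 2 independent determinations.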

Structures are written as SMILES. Active and inactive are the calls of the source. The rule behind the calls is not given here.

Chain of Stalled ribosome sensor GCN1 (Homo sapiens) (Q92616 whole entry): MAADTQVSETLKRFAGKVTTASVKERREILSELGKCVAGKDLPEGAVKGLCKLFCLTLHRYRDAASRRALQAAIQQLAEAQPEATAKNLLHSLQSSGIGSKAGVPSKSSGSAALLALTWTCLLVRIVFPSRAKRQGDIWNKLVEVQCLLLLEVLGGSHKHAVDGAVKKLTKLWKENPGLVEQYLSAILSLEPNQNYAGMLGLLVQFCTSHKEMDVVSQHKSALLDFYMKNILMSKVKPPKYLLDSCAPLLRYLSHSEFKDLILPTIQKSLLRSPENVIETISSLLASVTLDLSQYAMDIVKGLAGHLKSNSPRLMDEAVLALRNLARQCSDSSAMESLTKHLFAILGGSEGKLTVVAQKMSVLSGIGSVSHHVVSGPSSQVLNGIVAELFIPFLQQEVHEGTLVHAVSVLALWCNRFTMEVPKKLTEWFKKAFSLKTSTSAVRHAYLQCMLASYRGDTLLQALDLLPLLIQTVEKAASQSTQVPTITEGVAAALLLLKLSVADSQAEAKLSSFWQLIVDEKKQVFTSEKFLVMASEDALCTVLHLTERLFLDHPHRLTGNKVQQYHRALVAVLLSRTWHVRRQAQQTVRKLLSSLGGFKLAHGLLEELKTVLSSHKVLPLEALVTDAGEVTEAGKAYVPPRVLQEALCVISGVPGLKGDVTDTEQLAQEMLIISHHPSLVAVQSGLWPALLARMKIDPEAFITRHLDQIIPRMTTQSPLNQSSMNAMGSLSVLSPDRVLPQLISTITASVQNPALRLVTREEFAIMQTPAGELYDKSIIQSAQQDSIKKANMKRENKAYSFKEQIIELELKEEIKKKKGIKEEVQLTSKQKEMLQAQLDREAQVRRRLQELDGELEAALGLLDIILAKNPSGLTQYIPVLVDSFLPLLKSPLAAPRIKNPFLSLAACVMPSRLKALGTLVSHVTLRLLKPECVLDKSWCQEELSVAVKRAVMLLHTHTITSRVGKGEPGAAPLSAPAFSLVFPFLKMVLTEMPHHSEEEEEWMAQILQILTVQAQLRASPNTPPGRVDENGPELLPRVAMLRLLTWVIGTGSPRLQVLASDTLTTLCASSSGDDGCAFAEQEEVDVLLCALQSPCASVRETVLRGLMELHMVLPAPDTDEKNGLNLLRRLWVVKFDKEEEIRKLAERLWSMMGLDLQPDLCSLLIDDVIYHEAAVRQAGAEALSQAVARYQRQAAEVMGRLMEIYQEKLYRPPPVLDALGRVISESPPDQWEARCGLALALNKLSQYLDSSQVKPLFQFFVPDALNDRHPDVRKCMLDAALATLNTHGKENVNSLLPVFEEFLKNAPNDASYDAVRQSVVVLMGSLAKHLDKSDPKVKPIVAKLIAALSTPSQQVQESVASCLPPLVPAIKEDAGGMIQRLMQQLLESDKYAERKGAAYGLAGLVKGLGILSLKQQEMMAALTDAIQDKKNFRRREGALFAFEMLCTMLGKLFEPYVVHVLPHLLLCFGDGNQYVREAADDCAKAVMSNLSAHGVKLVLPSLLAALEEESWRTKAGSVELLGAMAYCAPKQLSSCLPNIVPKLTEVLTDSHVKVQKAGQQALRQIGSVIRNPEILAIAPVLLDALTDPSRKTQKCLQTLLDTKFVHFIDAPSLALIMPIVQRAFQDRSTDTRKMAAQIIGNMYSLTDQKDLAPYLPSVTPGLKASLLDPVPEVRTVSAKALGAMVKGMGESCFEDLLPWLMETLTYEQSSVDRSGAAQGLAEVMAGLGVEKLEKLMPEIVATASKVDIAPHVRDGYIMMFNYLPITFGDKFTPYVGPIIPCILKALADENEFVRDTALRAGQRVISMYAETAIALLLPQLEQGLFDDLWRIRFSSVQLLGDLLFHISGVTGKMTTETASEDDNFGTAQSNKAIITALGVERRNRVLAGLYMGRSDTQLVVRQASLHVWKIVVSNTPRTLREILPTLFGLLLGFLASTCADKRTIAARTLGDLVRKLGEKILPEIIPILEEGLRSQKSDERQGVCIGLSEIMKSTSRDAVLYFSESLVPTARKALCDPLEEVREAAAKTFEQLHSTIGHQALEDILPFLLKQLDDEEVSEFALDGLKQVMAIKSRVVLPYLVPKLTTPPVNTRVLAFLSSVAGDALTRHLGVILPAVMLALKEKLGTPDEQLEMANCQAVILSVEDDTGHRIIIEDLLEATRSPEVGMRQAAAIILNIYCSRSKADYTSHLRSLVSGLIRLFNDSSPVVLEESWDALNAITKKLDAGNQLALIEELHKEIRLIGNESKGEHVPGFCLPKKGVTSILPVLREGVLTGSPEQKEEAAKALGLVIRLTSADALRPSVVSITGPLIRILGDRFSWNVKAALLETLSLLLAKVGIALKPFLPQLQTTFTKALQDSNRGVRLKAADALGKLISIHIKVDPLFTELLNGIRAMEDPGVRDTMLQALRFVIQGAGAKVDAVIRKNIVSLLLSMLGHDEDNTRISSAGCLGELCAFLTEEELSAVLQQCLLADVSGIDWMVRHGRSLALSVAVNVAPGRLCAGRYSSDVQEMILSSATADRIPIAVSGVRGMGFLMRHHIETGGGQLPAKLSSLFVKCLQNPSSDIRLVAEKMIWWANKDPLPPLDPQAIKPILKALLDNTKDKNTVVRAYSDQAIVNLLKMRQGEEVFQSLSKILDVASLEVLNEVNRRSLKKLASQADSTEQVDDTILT
T1 sequence (P40763 whole entry): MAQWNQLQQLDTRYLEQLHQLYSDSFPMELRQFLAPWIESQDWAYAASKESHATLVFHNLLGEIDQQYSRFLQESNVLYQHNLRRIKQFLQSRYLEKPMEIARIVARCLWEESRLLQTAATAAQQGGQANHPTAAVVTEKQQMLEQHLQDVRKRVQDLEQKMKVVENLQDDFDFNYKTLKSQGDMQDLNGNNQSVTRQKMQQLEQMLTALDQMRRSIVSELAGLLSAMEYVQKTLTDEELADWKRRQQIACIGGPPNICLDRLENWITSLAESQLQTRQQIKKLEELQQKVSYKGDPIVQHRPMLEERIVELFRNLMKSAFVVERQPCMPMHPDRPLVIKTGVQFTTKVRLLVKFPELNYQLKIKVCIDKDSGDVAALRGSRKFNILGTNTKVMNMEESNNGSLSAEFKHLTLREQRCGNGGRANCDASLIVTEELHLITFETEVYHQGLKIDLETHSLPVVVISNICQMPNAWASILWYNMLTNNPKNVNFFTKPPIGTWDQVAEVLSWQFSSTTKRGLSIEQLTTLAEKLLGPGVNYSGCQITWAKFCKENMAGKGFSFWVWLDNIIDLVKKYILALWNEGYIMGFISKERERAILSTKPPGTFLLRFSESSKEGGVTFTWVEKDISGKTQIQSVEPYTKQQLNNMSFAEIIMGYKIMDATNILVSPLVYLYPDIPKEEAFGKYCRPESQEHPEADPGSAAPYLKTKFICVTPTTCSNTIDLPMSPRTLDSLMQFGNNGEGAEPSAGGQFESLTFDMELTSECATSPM
Chain of Heat shock protein 105 kDa (Homo sapiens) (Q92598 whole entry): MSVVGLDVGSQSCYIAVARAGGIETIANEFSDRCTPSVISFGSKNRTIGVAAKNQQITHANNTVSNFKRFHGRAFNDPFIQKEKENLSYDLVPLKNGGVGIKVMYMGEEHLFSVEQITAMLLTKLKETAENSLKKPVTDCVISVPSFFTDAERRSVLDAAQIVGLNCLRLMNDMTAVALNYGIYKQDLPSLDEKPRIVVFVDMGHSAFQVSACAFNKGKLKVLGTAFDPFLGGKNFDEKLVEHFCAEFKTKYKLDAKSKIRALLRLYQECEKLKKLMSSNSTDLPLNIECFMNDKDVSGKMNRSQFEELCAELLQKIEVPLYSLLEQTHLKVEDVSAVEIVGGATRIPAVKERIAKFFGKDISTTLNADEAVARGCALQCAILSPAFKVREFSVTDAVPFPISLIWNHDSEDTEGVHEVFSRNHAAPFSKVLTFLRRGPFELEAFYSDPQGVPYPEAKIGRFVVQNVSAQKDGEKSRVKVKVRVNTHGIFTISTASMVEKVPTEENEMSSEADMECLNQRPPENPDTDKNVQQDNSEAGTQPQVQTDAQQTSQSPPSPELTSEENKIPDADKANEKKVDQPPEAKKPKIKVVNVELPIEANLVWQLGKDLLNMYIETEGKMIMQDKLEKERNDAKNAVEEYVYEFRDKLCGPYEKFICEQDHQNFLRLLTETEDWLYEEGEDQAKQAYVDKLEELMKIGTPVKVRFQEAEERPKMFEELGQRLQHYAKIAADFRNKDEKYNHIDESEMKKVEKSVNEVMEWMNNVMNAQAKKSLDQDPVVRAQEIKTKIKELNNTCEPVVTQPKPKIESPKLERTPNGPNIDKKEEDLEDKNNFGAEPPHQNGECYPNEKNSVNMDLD

As a reminder, the IC50 is the point on the concentration scale where inhibition reaches its midpoint. Higher therefore signals lower potency. As for `C/C=C(\C)C(=O)O[C@H]1C[C@@H](C)[C@]2(OC)CC[C@](C)(/C=C3/OC(=O)C(COC(C)=O)=C31)O2`, the IC50 in data set [1] came out at 3400 nM.

In the case of `C/C=C(\C)C(=O)OCC1=C2/C(=C\[C@@]3(C)CC[C@](O)(O3)[C@H](C)C[C@@H]2O)OC1=O`, the Activity entry (in data set [2]; in the data set on Mus musculus [19]; in the data set with Mus musculus [20]) was “Non-toxic” throughout. The outcome (in the data set with U-251 [3]; in [5]; in the data set with U-251 [8]; in the data set on U-251 [11]; in the data set on Glioma cell; in the data set with U-251 [14]) was Active. Moreover, the result with U-251 [15] and with U373 MG was Active. Also, the inhibition result in data set [4], in data set [6], in [9], in data set [10], in data set [13] and in data set [18] was “Active” each time. The figures for the fold change (FC) in data set [7] and in [12] were 0.305 and 0.275, respectively. Moreover, the outcome in the data set with U-251 [16] and in the data set with U-251 [17] was inactive.

For the molecule `C/C=C(\C)C(=O)O[C@H]1C[C@@H](C)[C@]2(O)CC[C@](C)(/C=C3/OC(=O)C(COC(C)=O)=C31)O2`, the fold change (FC) in [21] is 0.308; in data set [22], 0.501; in data set [25], 0.449. Further, the outcome with U-251 [3], with U-251 [8], in the data set on U-251 [11], in the data set with Glioma cell, in the data set with U-251 [14] and with U-251 [15] was Active. For the same molecule, the result with U373 MG was Active. In addition, the inhibition entry in data set [4], in data set [6], in data set [9], in [10], in [24] and in data set [13] was “Active” in each case. The inhibition entry in data set [18] is “Active”. Further, the values for the IC50 in [1] and in data set [23] were 1700 nM and 2000 nM, respectively. For the same molecule, the Activity result in the data set with Mus musculus [19] and in the data set on Mus musculus [20] was “Non-toxic” in each case. Also, in data set [26], the inhibition entry was “inactive”.

The record behind these values is ChEMBL document CHEMBL3627612, “Hirsutinolide Series Inhibit Stat3 Activity, Alter GCN1, MAP1B, Hsp105, G6PD, Vimentin, TrxR1, and Importin α-2 Expression, and Induce Antitumor Effects against Human Glioma” (J Med Chem, 2015).
